Pf Dd2 inh: P. falciparum Dd2 growth inhibition | SYBR Green, 72 h; stronger effect = lower value | activity change, % at 10 µM | hit rate 2.3% among 94,000 | AID 1159554; in the data active = activity change below about -80%; inconclusive = no clear call, values can overlap the other calls
IDH1 mut inh: inhibitors of human IDH1 R132H. O75874. IDH1 R132H reductase, diaphorase/resazurin fluorescence, 60 min. inhibition, % at 10 µM. hit rate 0.18% among 70,000. AID 624101; in the data active = inhibition above about 34%; inconclusive = no clear call, values can overlap the other calls; inactive = below about 11%
T cruzi growth-1: T. cruzi proliferation inhibition. T. cruzi beta-gal in NIH3T3, GalScreen luminescence, 90 h. inhibition, % at 8.34 µM. hit rate 5.9% among 77,000;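 active = mean inhibition above about 93%, with at least 55% of replicates each passing it, limit read from the data, passing the limit was not always enough; inconclusive = only one of those two conditions holds; inactive = neither condition holds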
GASC1 inh: KDM4C (human) demethylase inhibition | Q9H3R0 | GST-KDM4C 2-372, H3K9me3 peptide, LANCE TR-FRET | inhibition, % at 12.5 µM | hit rate 0.15% among 96,000 | AID 720574;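 active = mean replicate inhibition above about 25%, with at least 55% of replicates also reaching it, limit read from the data, passing the limit was not always enough; inconclusive = only one of those two conditions met; inactive = neither condition met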
Target sequence (Q9H3R0 2-372 limits assumed): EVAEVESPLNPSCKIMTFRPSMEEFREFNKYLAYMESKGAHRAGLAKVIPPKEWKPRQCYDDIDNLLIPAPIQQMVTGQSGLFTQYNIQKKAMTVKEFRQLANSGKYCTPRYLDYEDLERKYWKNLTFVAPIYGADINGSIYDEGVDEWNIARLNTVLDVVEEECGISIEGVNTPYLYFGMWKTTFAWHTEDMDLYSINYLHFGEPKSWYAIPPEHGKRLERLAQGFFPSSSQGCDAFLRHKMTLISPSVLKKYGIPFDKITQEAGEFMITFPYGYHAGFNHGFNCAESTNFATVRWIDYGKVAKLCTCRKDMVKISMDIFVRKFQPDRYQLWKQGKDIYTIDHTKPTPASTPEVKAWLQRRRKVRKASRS
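Test system: N-terminal GST-fused human GASC-1 (KDM4C) fragment, residues 2-372; quantity: GASC-1 enzyme at 10 nM final in reaction; dosing: single dose; schedule: 30 min demethylation and 1 h detection at room temperature; signal: LANCE TR-FRET, excitation 340 nm, emissions 618 and 671 nm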
T cruzi growth-2: blocks T. cruzi growth in NIH3T3 host cells; shares compounds with T cruzi growth-1; T. cruzi beta-gal in NIH3T3, GalScreen luminescence, 90 h; inhibition, % at 8.35 µM; hit rate 72% among 5,600;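 active = mean replicate inhibition above about 95% and at least 55% of replicates individually reaching it, limit read from the data; inconclusive = only one of the two criteria is met; inactive = neither criterion is met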
T cruzi growth-3: Trypanosoma cruzi proliferation inhibition. shares compounds with T cruzi growth-1. T. cruzi beta-gal in NIH3T3, GalScreen luminescence, 90 h. inhibition, % at 2.09 µM. hit rate 21% among 5,600;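 active = mean inhibition above about 95%, with at least 55% of replicates also reaching it, limit read from the data; inconclusive = meets just one of the two conditions; inactive = meets neither condition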
NIH3T3 tox: NIH/3T3 (mouse) viability loss; hit rate 14% among 5,600; shares compounds with T cruzi growth-1; NIH/3T3 viability, CellTiter-Glo ATP luminescence, 90 h; cytotoxicity (signal decrease), % at 8.35 µM;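 active = mean signal decrease across replicates above about 35% based on untreated-well scatter, with enough replicates individually passing, limit read from the data; inconclusive = no rule stated though some were filed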
3T3 cytotox 2: cytotoxicity in mouse NIH/3T3 fibroblasts. inhibition, % at 24.9 µM. NIH/3T3 viability, CellTiter-Glo ATP luminescence, 90 h. hit rate 56% among 5,600. shares compounds with T cruzi growth-1;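 active = mean loss of cell viability signal at or above a set limit, and enough replicates individually reaching it; inconclusive = meets only the mean limit or only the replicate share; inactive = meets neither condition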
Numbers stand for hits; ! = not active in a repeat. The list is not random: actives were taken first. Their share in the collection is about 5.8%.

Results for O=C(NC[C@H]1[C@H](c2ccccc2)[C@@H](CO)N1Cc1ccccn1)C1CCCC1 ?
Pf Dd2 inh: inactive; T cruzi growth-1: inactive; GASC1 inh: inactive

Results for COc1ccccc1C#Cc1ccc([C@H]2[C@@H](C#N)N(C(=O)C3CCCCC3)[C@H]2CO)cc1 ?
Pf Dd2 inh: -91.6; T cruzi growth-1: inactive

Results for Cn1c(=O)c2c(nc(NCc3cccnc3)n2Cc2c(F)cccc2Cl)n(C)c1=O ?
IDH1 mut inh: inactive

How did C[C@H]1CN([C@@H](C)CO)S(=O)(=O)c2ccc(C#Cc3ccccn3)cc2O[C@H]1CN(C)Cc1cccc(F)c1 do in these assays?
Pf Dd2 inh: inactive; IDH1 mut inh: inactive; T cruzi growth-1: 125.2; GASC1 inh: inactive; T cruzi growth-2: 108.5; T cruzi growth-3: inactive; NIH3T3 tox: inactive; 3T3 cytotox 2: inactive

Results for O=C(Cn1cnc2scc(-c3cccc([N+](=O)[O-])c3)c2c1=O)Nc1ccc(F)c(Cl)c1 ?
IDH1 mut inh: inactive

How did O=c1c2c(nc3nc(NCc4cccc([N+](=O)[O-])c4)[nH]n13)CCC2 do in these assays?
IDH1 mut inh: inactive

What do the screens show for `COc1cccc(-c2ccc([C@H]3[C@H](CO)N4CCCCN(C(=O)c5ccc6c(c5)OCO6)C[C@@H]34)cc2)c1`?
Pf Dd2 inh: inactive; T cruzi growth-1: 109; GASC1 inh: inactive; T cruzi growth-2: 101; T cruzi growth-3: inactive; NIH3T3 tox: 40; 3T3 cytotox 2: 72

Results for C[C@@H]1CCCCO[C@@H](CN(C)CC2CC2)[C@@H](C)CN([C@H](C)CO)C(=O)c2cc(NC(=O)Nc3ccc4c(c3)OCO4)ccc2O1 ?
Pf Dd2 inh: inconclusive; T cruzi growth-1: inactive; GASC1 inh: inactive

Results for O=C(c1ccc(F)cc1)N1CCCCN2[C@@H](CO)[C@H](c3ccc(C#CC4(O)CCCC4)cc3)[C@@H]2C1 ?
Pf Dd2 inh: inactive; T cruzi growth-1: inactive; GASC1 inh: inactive

How did CO[C@@H]1CN(C)C(=O)c2cc(NS(=O)(=O)c3cccc(F)c3)ccc2OC[C@H](C)N(Cc2cc(F)ccc2F)C[C@H]1C do in these assays?
Pf Dd2 inh: inactive; IDH1 mut inh: inactive; T cruzi growth-1: inactive; GASC1 inh: inactive

What do the screens show for `COC(=O)C1=CO[C@@H](O[C@@H]2O[C@H](CO)[C@@H](O)[C@H](O)[C@H]2O)[C@H]2[C@]1(O)[C@H](O)C[C@]2(C)O`?
IDH1 mut inh: inactive

Results for N#Cc1ccc(-c2ccc([C@H]3[C@@H](CO)N4CCCCN(S(=O)(=O)c5ccccc5)C[C@H]34)cc2)cc1 ?
Pf Dd2 inh: inactive; T cruzi growth-1: 116.5; GASC1 inh: inactive; T cruzi growth-2: 113.1; T cruzi growth-3: inactive; NIH3T3 tox: inactive; 3T3 cytotox 2: 71.3

What do the screens show for `N#C[C@H]1[C@H](c2ccc(-c3ccc(F)cc3)cc2)[C@@H](CO)N1C(=O)Cc1ccccc1`?
Pf Dd2 inh: inactive; T cruzi growth-1: inconclusive; GASC1 inh: inactive; T cruzi growth-2: 98; T cruzi growth-3: inactive; NIH3T3 tox: 40; 3T3 cytotox 2: 96

How did COc1cccc(NC(=O)N(C)C[C@@H]2Oc3cc(-c4ccccc4F)ccc3S(=O)(=O)N([C@@H](C)CO)C[C@H]2C)c1 do in these assays?
Pf Dd2 inh: inactive; IDH1 mut inh: inactive; T cruzi growth-1: inactive; GASC1 inh: inactive

How did CO[C@H](CN(C)S(=O)(=O)c1cccc(Cl)c1)[C@H](C)CN([C@H](C)CO)S(=O)(=O)c1cccc(Cl)c1 do in these assays?
Pf Dd2 inh: inactive; IDH1 mut inh: inactive; T cruzi growth-1: 101; GASC1 inh: inactive; T cruzi growth-2: 113; T cruzi growth-3: inactive; NIH3T3 tox: inconclusive; 3T3 cytotox 2: 60

How did C[C@@H]1CN([C@@H](C)CO)C(=O)Cc2cc(NC(=O)CCN3CCOCC3)ccc2O[C@H]1CN(C)C(=O)Nc1ccccc1 do in these assays?
Pf Dd2 inh: inactive; IDH1 mut inh: inactive; T cruzi growth-1: inactive; GASC1 inh: inactive

Results for Nc1cc(=O)[nH]c(SCC(=O)N2CCN(c3ccccc3)CC2)n1 ?
IDH1 mut inh: inactive

What do the screens show for `C=CCn1c(CSc2nc(N)cc(N)n2)n[nH]c1=S`?
IDH1 mut inh: inactive

Results for C/C=C/c1ccc([C@H]2[C@@H](CNC(=O)CC3CC3)N(C(=O)CC)[C@H]2CO)cc1 ?
Pf Dd2 inh: inactive; T cruzi growth-1: 103; GASC1 inh: inactive; T cruzi growth-2: inactive; T cruzi growth-3: inactive; NIH3T3 tox: inactive; 3T3 cytotox 2: inactive

What do the screens show for `C[C@H]1CN([C@@H](C)CO)C(=O)c2cccc(NC(=O)C3CCOCC3)c2O[C@H]1CN(C)C(=O)Nc1cccc2ccccc12`?
Pf Dd2 inh: inactive; IDH1 mut inh: inactive; T cruzi growth-1: inactive; GASC1 inh: inactive

How did CO[C@H](CN(C)S(=O)(=O)c1ccc(F)cc1)[C@H](C)CN([C@H](C)CO)S(=O)(=O)c1cccc(Cl)c1 do in these assays?
Pf Dd2 inh: inactive; IDH1 mut inh: inactive; T cruzi growth-1: 101; GASC1 inh: inactive; T cruzi growth-2: inactive; NIH3T3 tox: inactive; 3T3 cytotox 2: 55

What do the screens show for `Cc1ccccc1S(=O)(=O)N1CC[C@@H]2[C@@H](CO)Nc3ccc(-c4ccc(C#N)cc4)cc3[C@@H]21`?
Pf Dd2 inh: inactive; T cruzi growth-1: inconclusive; GASC1 inh: inactive; T cruzi growth-2: 97; T cruzi growth-3: inactive; NIH3T3 tox: 66; 3T3 cytotox 2: 92

How did C[C@H]1CN([C@@H](C)CO)S(=O)(=O)c2ccc(/C=C/c3ccccc3)cc2O[C@@H]1CN(C)Cc1cncnc1 do in these assays?
Pf Dd2 inh: inactive; IDH1 mut inh: inactive; T cruzi growth-1: 122.2; GASC1 inh: inactive; T cruzi growth-2: 100.5; T cruzi growth-3: 104.1; NIH3T3 tox: 68.7; 3T3 cytotox 2: 97.4

What do the screens show for `C[C@H](CO)N1C[C@H](C)[C@H](CN(C)S(=O)(=O)c2ccccc2F)Oc2cc(-c3ccccc3)ccc2S1(=O)=O`?
Pf Dd2 inh: inactive; IDH1 mut inh: inactive; T cruzi growth-1: 120; GASC1 inh: inactive; T cruzi growth-2: 100; T cruzi growth-3: inactive; NIH3T3 tox: inconclusive; 3T3 cytotox 2: 45

How did C[C@@H]1CCCCO[C@H](CN(C)S(C)(=O)=O)[C@H](C)CN([C@@H](C)CO)C(=O)c2cc(N(C)C)ccc2O1 do in these assays?
Pf Dd2 inh: inactive; IDH1 mut inh: inactive; T cruzi growth-1: 108.0; GASC1 inh: inactive; T cruzi growth-2: inactive; T cruzi growth-3: inactive; NIH3T3 tox: inactive; 3T3 cytotox 2: inactive

What do the screens show for `COC(=O)c1ccccc1NC(=O)CSc1nc2ccc(C)cc2[nH]1`?
IDH1 mut inh: inactive

Screens from PubChem.
